HSF1 activator – increases HSF-1 driven luciferase reporter signal; NIH3T3-HGL HSF-1 luciferase reporter, MG132, 8 h; 100% = twice DMSO control signal; activation, % at 9 µM; 300,000 tested, 1.7% active; AID 504408;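 active = mean replicate activation of at least 50% with a set share of replicates each reaching 50%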;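 note: 0% = median of the neutral control wells and 100% = twice that signal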
Lipid droplet – hepatic lipid droplet formation modulation | AID 1656 | AML12 mouse hepatocytes, oleate lipid droplets, BODIPY imaging | 240,000 tested, 0.4% active | inhibition, % at 6.5 µM;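 active = lipid droplet intensity inhibited by at least 50%, with more than 500 cells counted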
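System: AML12 hepatocytes (mouse). Probe or stimulus: oleic acid at 100 µM to induce lipid droplet formation. Times: overnight treatment with compound plus oleate. Detection: Image-based BODIPY and DAPI two-channel analysis. Evaluation: percent inhibition of filter-corrected integrated lipid droplet intensity per well.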
HSP90 inh – inhibitors of HSP90 luciferase refolding in rabbit reticulocyte lysate | luciferase refolding luminescence, 3 h | inhibition, % at 5.6 µM | AID 1789 | 290,000 tested, 0.91% active;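 active = inhibition above the screen-wide mean plus 3 SD, computed separately per campaign, cut at about 16% in these data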;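 note: 0% = DMSO wells and 100% = 60 µM geldanamycin wells; inhibitors lower the luminescence because luciferase stays unfolded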
HSF1 inhib – HSF1 inhibition; NIH3T3-HGL HSE-luciferase, MG132-induced, luminescence 8 h; active compounds read low; activity change, negative = inhibition, % at 7.5 µM (by protocol); 300,000 tested, 0.77% active; AID 2098;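 active = more than half of replicate wells show activity change below -50%, luminescence cut by over half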;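 note: luciferase reports HSF-1 transcriptional activity via heat shock element; 0% = median of DMSO wells and -100% = zero luminescence signal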
NS3 helicase inh – inhibitors of Hepatitis C virus NS3 helicase | inhibition, % at 10.9 µM | AID 1800 | 290,000 tested, 0.56% active | NS3 helicase DNA unwinding, Cy5 molecular beacon fluorescence;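 active = inhibition above the mean of all tested compounds plus 3 SD, set per campaign, cut at about 35% in these data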;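 note: 0% = DMSO wells and 100% = thioflavine S control wells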
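System: NS3 helicase fragment of HCV / Schedule: 1 h at 25 °C / Control set: DMSO alone as 0% and 110 µM thioflavine S as 100% / Reagent: Cy5/quencher beacon DNA duplex and ATP to start / Technique: Cy5 fluorescence / Replication: singlicate / Evaluation: % inhibition of end-to-start signal ratio versus controls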
* = called active by the depositor; nt = no result shown. Most compounds without a hit are left out; they make up all but 3.8% or so of the library.

SMILES	HSF1 activator	Lipid droplet	HSP90 inh	HSF1 inhib	NS3 helicase inh
Cc1ccc(-c2csc3nc[nH]c(=O)c23)cc1	8	12	-7	-4	22
COc1ccc(NC(=O)CCSc2ccc(C)cc2)cc1	7	19	5	-6	5
CCOC(=O)C1CCCN(C(=O)c2sc3nc(C)nc(N(CC)CC)c3c2C)C1 (stereo not drawn)	57*	4	2	26	-3
O=C(O)/C=C/C(=O)Nc1ccc(S(=O)(=O)N2CCCC2)cc1	-11	0	-3	-4	-4
Cc1c(C(=O)Oc2ccc(-c3cnc4ccccc4n3)cc2)cccc1[N+](=O)[O-]	36	nt	-2	18	3
Cc1ccc(C(=O)O)cc1-n1c(=O)n(Cc2ccccc2)c(=O)c2[nH]cnc21	7	3	2	-2	7
Fc1ccc(-c2nc3c(-c4ccc(Cl)cc4)cnn3cc2CCN2CCOCC2)cc1	-55	-8	-5	-43	-7
O=[N+]([O-])c1cccc(-c2nc(-c3ccccn3)no2)c1	54*	-1	6	20	12
CCCCCC(=O)Nc1nc(C)c(-c2csc(Nc3cc(Cl)ccc3C)n2)s1	-4	nt	0	1	1
Cc1cc(C)cc(NC(=O)Cn2c(SCc3cc(C)ccc3C)nc3ccncc32)c1	nt	-8	16*	nt	-62
Brc1ccc(-c2nnc(-c3ccco3)o2)cc1	63*	nt	-3	43	-3
Clc1ccccc1CSc1ncn(-c2ccccc2)n1	67*	34	-1	42	-7
CCN(CC)c1ccc(C(=O)OCC(=O)Nc2sccc2C#N)cc1	58*	7	-2	13	-1
c1ccc(-c2nc3cccnc3nc2-c2ccccc2)cc1	-8	nt	nt	-8	nt
COc1cccc(C(=O)O/N=C(\N)c2ccc([N+](=O)[O-])cc2)c1	59*	nt	-3	28	4
Cc1c(/C=N\NC(=O)c2ccc(F)cc2)cnn1C	-2	15	-5	10	11
N#CC(CO)(Cc1ccc(OC(F)F)cc1)c1nc2ccccc2[nH]1 (stereo not drawn)	72*	1	0	46	1
CC(C)NCC(O)COCc1ccc(Cl)cc1 (stereo not drawn)	53*	nt	0	17	-3
S=C(c1ccc(-c2ccc(Cl)c(Cl)c2)o1)N1CCOCC1	59*	14	1	37	18
O=C(CSc1nc2ccccc2[nH]1)Nc1ccccc1F	12	6	4	-1	-5
Cn1c(SCC2CCCO2)nnc1-c1ccc([N+](=O)[O-])cc1 (stereo not drawn)	-6	11	1	-4	-2
CC(C)C(C)N(Cc1cccc(C(=O)O)c1)C(=O)c1ccc2ccccc2n1 (stereo not drawn)	7	nt	nt	-3	nt
CNC(=O)COC(=O)c1ccc2c(c1)NC(=O)C1CCCN21 (stereo not drawn)	-14	14	1	-6	-14
Cc1n[nH]c(C)c1CCOc1ccc(C(C)C)cc1	100*	10	-4	47	10
O=C(Nc1ccc(-c2nc3ccccc3o2)cc1)c1ccc(N2CCOCC2)c([N+](=O)[O-])c1	-1	nt	0	-8	-3
SMILES	HSF1 activator	Lipid droplet	HSP90 inh	HSF1 inhib	NS3 helicase inh
CCN(CC)CCCNC(=O)CSc1c2c(nc3cc(Cl)ccc13)CCCC2	202*	-8	-2	154	-30
Cc1ccc(/C=[N+](\[O-])c2ccc(N(C)C)cc2)c2nsnc12	-61	-8	6	-57*	9
CC1(c2ccccc2)CC2CC(c3ccccc3)N1O2 (stereo not drawn)	124*	24	0	64	0
O=C(CCCc1ccccc1)NC12CC3CC(CC(C3)C1)C2	69*	-22	-1	23	-6
O=C(CSc1nc(O)c(C2CCCCC2)c(=O)[nH]1)Nc1ccc(F)cc1	-1	19	-2	1	-2
CCN(CCNC(=O)CN1CCN(Cc2ccc(Cl)cc2)C1=O)c1ccccc1	70*	-31	-2	49	-6
C=CCN1C(=O)C(Cc2ccc(Br)cc2)S/C1=N\N=C\c1ccco1 (stereo not drawn)	4	nt	6	4	9
Cc1ccc(NC(=O)c2ccccn2)c(Br)c1	58*	-2	-1	30	7
COc1ccc(N(CC(=O)Nc2cccc(C)c2)S(=O)(=O)c2c(C)noc2C)cc1	-74	-4	1	-69*	-15
COc1ccc(N2C(=O)c3ccccc3NC2c2ccc(OC)c(Cn3cc([N+](=O)[O-])cn3)c2)cc1 (stereo not drawn)	-75	-7	1	-68*	-14
COc1ccccc1N/C(N)=N/c1nc(C(F)(F)F)cc(=O)[nH]1	0	3	-2	-1	-5
O=C(Nc1cnn(Cc2ccc(F)cc2)c1)c1cc(-c2ccco2)on1	-66	36	-3	-54*	-3
Oc1ccc(C[C@@H]2CNC(=S)N2CCCCC2CCCCC2)cc1	5	2	0	3	-2
O=C(COC(=O)c1nsc(Cl)c1Cl)NC1CCCCC1	1	7	-4	0	8
CC1(C)OC2OC(C(=O)N/N=C/c3cc(Br)ccc3O)C3OC(C)(C)OC3C2O1 (stereo not drawn)	-1	-4	2	7	-3
Cc1nc(C)n(C(C)CNS(=O)(=O)c2ccc(C)c(C)c2)n1 (stereo not drawn)	12	-3	5	1	-4
O=C(c1ccc([N+](=O)[O-])s1)N1CCN(c2cccc(Cl)c2)CC1	-59	-20	7	-52*	4
CCOc1ccc(C2c3cc(OC)c(OC)cc3CC(=O)N2c2ccccc2)cc1 (stereo not drawn)	18	nt	-1	4	-7
O=C(Nc1ccc2nsnc2c1)N1CCCCC1	0	1	2	-2	-3
O=C(NCCc1c[nH]c2ccccc12)c1ccc(Cl)cc1	59*	-10	2	35	14
CC(C)c1ccc(NC(=O)c2cccc(Br)c2)cc1	78*	-47	2	38	-1
C/C(=N/NC(=O)c1cc2ccccc2cc1O)c1ccco1	93*	-26	2	95	26
C=CCSC1=Nc2sccc2C2=NC(=O)CN12	-81	nt	-2	-75*	21
O=C(NCCC1=CCCCC1)c1ccc([N+](=O)[O-])cc1	53*	17	13	23	1
N#CCSc1nc2ccccc2c2nc3ccccc3n12	68*	-49	0	36	3
SMILES	HSF1 activator	Lipid droplet	HSP90 inh	HSF1 inhib	NS3 helicase inh
CCCCC(=O)Nc1ccc(C(=O)NCCc2ccc(S(N)(=O)=O)cc2)cc1	-73	3	2	-68*	9
CC(NC(=O)c1ccccc1SCC(=O)N1CCCC1)c1ccc(F)cc1 (stereo not drawn)	9	4	1	4	8
CC(C)(C)c1cnnn1-c1ccc(C(=O)CCl)cc1	-67	4	-3	-57*	1
Cc1cc(/C(N)=N/OC(=O)c2ccc(Cl)cc2)no1	64*	2	8	32	1
Cc1cc2c(c(/C=C/C(=O)c3ccccc3)c1)OC1(C=C2)Oc2ccccc2C(=O)N1C (stereo not drawn)	74*	0	1	46	-1
COc1ccc2oc(=Nc3cc(F)ccc3F)c(C(N)=O)cc2c1	70*	-2	-1	34	4
COC(=O)/C(=C1/Oc2ccc(C(C)(C)C)cc2S1)C(F)(F)F	-39	0	0	-42	-1

Assay outcomes (PubChem)
